The text below walks through data of ChEMBL document CHEMBL1811763, “Design, syntheses, and kinetic evaluation of 3-(phenylamino)oxazolidine-2,4-diones as potent cytochrome bc₁ complex inhibitors” (Bioorg Med Chem, 2011).

The source made the active and inactive calls. The calls are words filed in the database; no cut-off is given here.

Broadly, the IC50 is the concentration that inhibits the measured activity by half. The Km is the substrate concentration at which the rate is half of its maximum. One may read the Vmax as the top rate of the reaction or transport when substrate is in excess. The Ki is a dissociation constant, usually derived from enzyme kinetics or from competition with a known ligand. The low end stands for a stronger hold on the target, the high end for a looser hold on the target.

Assay [1] is filed under the species Sus scrofa. The experiment in a line: Inhibition of pig heart Cytochrome b-c1 complex assessed as oxidation of DBH2 by spectrophotometer. The gist of the method: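 Porcine SCR preparation at 0.1 nM, reaction with 100 µM oxidized cytochrome c and 100 µM DBH2 in 100 mM PBS (pH 7.4), 0.3 mM EDTA; run at 23 °C both without and with 750 µM lauryl maltoside. For kinetics, DBH2 was varied over 20–200 µM with 0–5000 nM inhibitor, and Ki was fitted on a competitive model. DBH2 concentration was set from A288–A320.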

Assay [2] is described as follows: Inhibition of pig heart succinate-cytochrome c reductase (Electron transport protein complex 2/3) assessed as increase of cytochrome c by spectrophotometer. Also on record: species or system Sus scrofa.
Assay [3] is filed under the species Sus scrofa. The experiment in a line: Inhibition of pig heart Succinate-ubiquinone oxidoreductase assessed as decrease of 2,6-dichlorophenolindophenol by spectrophotometer. The gist of the method:
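Complex II activity within porcine SCR, with succinate and DCIP as substrates. Final concentrations: 100 mM PBS pH 7.4, 0.3 mM EDTA, 20 mM succinate, 53 µM DCIP; adding enzyme starts the reaction. DCIP reduction was followed as absorbance decrease at 600 nm (ε 21 mM⁻¹ cm⁻¹).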

The species entered for assay [4] is Sus scrofa. Kind of assay: Activity of pig heart succinate-cytochrome c reductase (Electron transport protein complex 2/3) using cytochrome c as substrate by Line-weaverBurk plot analysis. It counts as tissue-based. In outline:
(§1)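 Overall succinate→cytochrome c activity of porcine SCR (0.1 nM) was measured at 23 °C in 100 mM PBS pH 7.4, 0.3 mM EDTA and 20 mM succinate. Cytochrome c was varied over 1.16–16.02, with inhibitor at graded levels. Km(cyt c), Vmax and Ki came from double-reciprocal plots, assuming non-competitive inhibition.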

A short description of assay [5]: Competitive inhibition of pig heart Cytochrome b-c1 complex using DBH2 as substrate in presence of lauryl maltoside by Line-weaverBurk plot analysis. Also noted: species or system Sus scrofa. In outline:
(§2)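 Porcine SCR preparation (0.1 nM) as the bc1 source, at 23 °C in 100 mM PBS pH 7.4, 0.3 mM EDTA and 750 lauryl maltoside. Substrates were 100 oxidized cytochrome c and DBH₂ varied over 20–200. Cytochrome c reduction was followed with and without inhibitor. Km(DBH₂), Vmax and Ki came from double-reciprocal plots, assuming competitive inhibition.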

Assay [6] can be described thus: Competitive inhibition of pig heart Cytochrome b-c1 complex using DBH2 as substrate in absence of lauryl maltoside by Line-weaverBurk plot analysis. Also noted: species or system Sus scrofa.
For assay [7], the species on record is Sus scrofa. Kind of assay: Activity of pig heart Cytochrome b-c1 complex using DBH2 as substrate by Line-weaverBurk plot analysis. The gist of the method:
as §2

A short description of assay [8]: Competitive inhibition of pig heart Cytochrome b-c1 complex using DBH2 as substrate by Line-weaverBurk plot analysis. Also noted: species or system Sus scrofa. The gist of the method: as §2
Assay [9] in a line: Non-competitive inhibition of pig heart succinate-cytochrome c reductase (Electron transport protein complex 2/3) using cytochrome c as substrate by Line-weaverBurk plot analysis. Also noted: species or system Sus scrofa. In outline:
as §1

The species named for assay [10] is Sus scrofa. The experiment in a line: Ratio Vmax for pig heart succinate-cytochrome c reductase (Electron transport protein complex 2/3) to Vmax for pig heart Cytochrome b-c1 complex.
The species named for assay [11] is Sus scrofa. The experiment in a line: Inhibition of pig heart Succinate-ubiquinone oxidoreductase assessed as decrease of 2,6-dichlorophenolindophenol at 20 uM by spectrophotometer.
The species named for assay [12] is Sus scrofa. Kind of assay: Ratio Ki for pig heart Cytochrome b-c1 complex to Ki for pig heart succinate-cytochrome c reductase (Electron transport protein complex 2/3).

In the case of `Cc1ccc(NN2C(=O)OC(C)(c3ccc(Oc4ccccc4)cc3)C2=O)cc1` (centres undefined), the inhibition entry in assay [1] is “Active”. Also, the IC50 in assay [2] was found to be 23.8 nM. Also, the inhibition result in assay [3] is “inactive”.

With `CC1(c2ccc(Oc3ccccc3)cc2)OC(=O)N(Nc2ccc(C(F)(F)F)cc2)C1=O` (centres undefined), in assay [1], the inhibition result is “Active”. Besides, in [2], the IC50 came out at 63.3 nM. Also, the inhibition entry in assay [3] was “inactive”.

On to `CC1(c2ccc(Br)nc2)OC(=O)N(Nc2ccc(C(F)(F)F)cc2)C1=O` (centres undefined), for which the inhibition result in [1] was “Active”. In addition, in assay [2], the IC50 is more than 1000 nM. Moreover, in [3], the inhibition entry was “inactive”.

`CO/C=C(/C(=O)OC)c1ccccc1Oc1cc(Oc2ccccc2C#N)ncn1` [AZOXYSTROBIN]: the values for the Km in assay [4] and in [7] were 4.37 µM and 72.1 µM, respectively. For the same molecule, the figures for the maximal velocity (Vmax) in assay [4] and in assay [7] were 0.0099 µM/s and 0.0528 µM/s, respectively. Further, the IC50 in assay [5] was 527 nM; in [6], 435 nM; in assay [9], 291 nM. Besides, the figures for the Ki in assay [8] and in assay [9] were 204 nM and 295 nM, respectively.

With `CC1(c2ccc(Br)nc2)OC(=O)N(Nc2ccc(Br)cc2)C1=O` (centres undefined), the inhibition entry in [1] is “Active”. The IC50 in [2] is more than 1000 nM. Moreover, in assay [3], the inhibition entry is “inactive”.

Take `Cc1ccc(NN2C(=O)OC(C)(c3ccc(Br)nc3)C2=O)cc1` (centres undefined): the inhibition result in assay [1] is “Active”. Moreover, the IC50 in [2] is more than 1000 nM. Moreover, the inhibition entry in assay [3] was “inactive”.

In the case of `Cc1ccc(NN2C(=O)OC(C)(c3ccc(Oc4ccccc4)cc3)C2=O)c(C)c1` (centres undefined), the inhibition result in assay [1] was “Active”. Also, the IC50 in assay [2] amounted to 15.9 nM. The inhibition result in [3] was “inactive”.

On to `COc1ccc(NN2C(=O)OC(C)(c3ccc(Br)nc3)C2=O)cc1` (centres undefined), for which, in [1], the inhibition result was “Active”. Also, the IC50 in [2] was more than 1000 nM. In addition, in [3], the inhibition result is “inactive”.

On to `CC1(c2ccc(Oc3ccccc3)cc2)OC(=O)N(Nc2ccc(F)cc2Br)C1=O` (centres undefined), for which the inhibition entry in [1] is “Active”. In [2], the IC50 was found to be 60 nM. The inhibition result in [3] is “inactive”.

Regarding `CC1(c2ccc(Oc3ccccc3)cc2)OC(=O)N(Nc2ccc(C#N)cc2)C1=O` (centres undefined), the inhibition entry in assay [1] is “Active”. The IC50 in assay [2] was 275 nM. Besides, the inhibition entry in assay [3] is “inactive”.

Regarding `CC1(c2ccc(Oc3ccccc3)cc2)OC(=O)N(Nc2ccc(Cl)cc2)C1=O` (centres undefined), in assay [1], the inhibition result was “Active”. The IC50 in assay [2] was 18.8 nM. For the same molecule, the inhibition entry in assay [3] is “inactive”.

Turning to `Cc1cccc(C)c1NN1C(=O)OC(C)(c2ccc(Br)nc2)C1=O` (centres undefined), the inhibition result in assay [1] was “Active”. In assay [2], the IC50 was more than 1000 nM. Moreover, the inhibition result in assay [3] is “inactive”.

For the molecule `CC1(c2ccc(Br)nc2)OC(=O)N(Nc2ccc([N+](=O)[O-])cc2)C1=O` (centres undefined), the inhibition entry in assay [1] is “Active”. Besides, the IC50 in assay [2] was more than 1000 nM. Also, the inhibition result in assay [3] is “inactive”.

For `Cc1cccc(C)c1NN1C(=O)OC(C)(c2ccc(Oc3ccccc3)cc2)C1=O` (centres undefined), the inhibition result in [1] was “Active”. In addition, the IC50 in assay [2] stood at 1520 nM. The inhibition result in assay [3] was “inactive”.

As to `CC1(c2ccc(Br)nc2)OC(=O)N(Nc2ccccc2)C1=O` (centres undefined), the inhibition result in assay [1] was “Active”. Moreover, the IC50 in assay [2] is more than 1000 nM. Besides, the inhibition entry in assay [3] was “inactive”.

As for `CC1(c2ccc(Oc3ccccc3)cc2)OC(=O)N(Nc2ccc(C(=O)O)cc2)C1=O` (centres undefined), the inhibition entry in [1] was “Active”. The half-inhibitory concentration (IC50) in assay [2] is 5310 nM. For the same molecule, the inhibition entry in [3] is “inactive”.

Turning to `CC1(c2ccc(Oc3ccccc3)cc2)OC(=O)N(Nc2cccc(C(=O)O)c2)C1=O` (centres undefined), the inhibition result in [1] is “Active”. Further, in assay [2], the IC50 turned out to be 24 nM. Besides, the inhibition entry in assay [3] was “inactive”.

Take `CC1(c2ccc(Oc3ccccc3)cc2)OC(=O)N(Nc2ccc(Br)cc2)C1=O` (centres undefined): in [10], the Ratio was found to be 0.14. Further, the Km in assay [4] amounted to 4.45 µM; in assay [7], 78 µM. For the same molecule, the Vmax is 0.0081 µM/s in assay [4] and 0.0574 µM/s in [7]. Moreover, the IC50 was determined as 1050 nM in [5], 337 nM in assay [6], 9.44 nM in assay [2] and 9.03 nM in [9]. For the same molecule, the inhibition entry in assay [11] and in assay [3] was “inactive” in each case. Moreover, the inhibition result in [1] was “Active”. The Ki in assay [8] came to 329 nM; in assay [9], 9.44 nM. For the same molecule, the Ratio Ki in assay [12] was 35.

For the molecule `Cc1ccc(NN2C(=O)OC(C)(c3ccc(Br)nc3)C2=O)c(C)c1` (centres undefined), the inhibition entry in assay [1] was “Active”. Also, in assay [2], the IC50 is more than 1000 nM. For the same molecule, in assay [3], the inhibition entry was “inactive”.

In the case of `CC1(c2ccc(Br)nc2)OC(=O)N(Nc2ccc(F)cc2Br)C1=O` (centres undefined), the inhibition entry in assay [1] was “Active”. In assay [2], the IC50 is more than 1000 nM. The inhibition result in [3] was “inactive”.

On to `CC1(c2ccc(Oc3ccccc3)cc2)OC(=O)N(Nc2ccccc2)C1=O` (centres undefined), for which the Km was 4.47 µM in assay [4] and 66.2 µM in assay [7]. Besides, the Vmax in assay [4] came out at 0.0081 µM/s; in [7], 0.0598 µM/s. For the same molecule, the half-inhibitory concentration (IC50) in assay [5] worked out at 142 nM; in assay [6], 48.2 nM; in [2], 3.62 nM; in assay [9], 4.78 nM. The inhibition result in [11] was “inactive”. Besides, the Ki in assay [8] was determined as 51.4 nM; in assay [9] it was 3.62 nM. Also, the Ratio Ki in assay [12] came out at 15.

On to `CC1(c2ccc(Br)nc2)OC(=O)N(Nc2ccc(C#N)cc2)C1=O` (centres undefined), for which the inhibition entry in assay [1] is “Active”. The IC50 in [2] is more than 1000 nM. Also, the inhibition result in [3] was “inactive”.

Consider `CC1(c2ccc(Br)nc2)OC(=O)N(Nc2ccc(Cl)cc2)C1=O` (centres undefined), for which the inhibition entry in [1] is “Active”. The IC50 in [2] is more than 1000 nM. The inhibition entry in assay [3] was “inactive”.

Turning to `COc1ccc(NN2C(=O)OC(C)(c3ccc(Oc4ccccc4)cc3)C2=O)cc1` (centres undefined), the inhibition result in assay [1] is “Active”. Further, the IC50 in assay [2] amounted to 57.9 nM. Further, the inhibition entry in [3] was “inactive”.
